Our source for the Ki and EC50 values is ChEMBL document CHEMBL1148385, “Synthesis and opioid activity of side-chain-to-side-chain cyclic dynorphin A-(1-11) amide analogues cyclized between positions 2 and 5. 1. Substitutions in position 3” (J Med Chem, 2004).

Where a SMILES comes first, the peptide text is derived from it.

Experiment [1] concerns the target T1, Kappa-type opioid receptor (Rattus norvegicus, UniProt P34975). As to the kind of experiment: Binding affinity towards Opioid receptor kappa 1 expressed in CHO cells was determined by using [3H]diprenorphine as radioligand. It is filed as cell-based. In outline:
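Competition binding at room temperature on CHO cells stably expressing cloned rat κ (radioligand [³H]diprenorphine, KD 0.45 nM), rat μ ([³H]DAMGO, KD 0.49 nM) or mouse δ ([³H]DPDPE, KD 1.76 nM) receptors. Peptidase inhibitors (10 μM bestatin, 30 μM captopril, 50 μM L-leucyl-L-leucine) and 3 mM Mg²⁺ present. Nonspecific binding defined with 10 μM Dyn A-(1–13)NH₂, DAMGO or DPDPE respectively. Logistic fit for IC50; Ki via Cheng–Prusoff; mean ± SEM, ≥3 assays.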

Experiment [2] has as its target Delta-type opioid receptor (Mus musculus, UniProt P32300). As to the kind of experiment: Binding affinity towards opioid receptor delta 1 expressed in CHO cells was determined by using [3H]DPDPE as radioligand. The class given is cell-based.
For experiment [3], the target named is Mu-type opioid receptor (Rattus norvegicus, UniProt P33535). As to the kind of experiment: Binding affinity towards Opioid receptor mu 1 expressed in CHO cells was determined by using[3H]DAMGO as radioligand. It is filed as cell-based.
Experiment [4] has as its target T1, Kappa-type opioid receptor. In words: Inhibition of forskolin-stimulated adenylyl cyclase activity by compound in CHO cells expressing Opioid receptor kappa 1. The class given is functional, cell-based. In outline: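 CHO cells stably expressing cloned rat κ receptor were incubated 40 min at 37 °C with 50 μM forskolin and various peptide concentrations. RO20-1724 (50 μM) and peptidase inhibitors (bestatin, captopril, L-leucyl-L-leucine) were present. [³H]cAMP was counted, with [¹⁴C]cAMP added for recovery correction and counts corrected for crossover. Mean ± SEM of 2–3 separate assays.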

T1 sequence (P34975 whole entry): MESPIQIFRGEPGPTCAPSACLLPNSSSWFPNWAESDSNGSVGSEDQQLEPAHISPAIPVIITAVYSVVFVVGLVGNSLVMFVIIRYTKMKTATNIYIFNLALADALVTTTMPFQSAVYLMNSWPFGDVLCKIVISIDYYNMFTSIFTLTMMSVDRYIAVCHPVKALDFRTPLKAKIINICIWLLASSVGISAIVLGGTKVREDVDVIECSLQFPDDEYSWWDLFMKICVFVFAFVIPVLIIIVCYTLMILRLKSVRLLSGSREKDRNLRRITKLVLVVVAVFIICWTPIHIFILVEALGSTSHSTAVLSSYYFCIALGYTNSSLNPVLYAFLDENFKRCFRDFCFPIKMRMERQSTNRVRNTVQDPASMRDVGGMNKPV
Chain of Delta-type opioid receptor (P32300 whole entry): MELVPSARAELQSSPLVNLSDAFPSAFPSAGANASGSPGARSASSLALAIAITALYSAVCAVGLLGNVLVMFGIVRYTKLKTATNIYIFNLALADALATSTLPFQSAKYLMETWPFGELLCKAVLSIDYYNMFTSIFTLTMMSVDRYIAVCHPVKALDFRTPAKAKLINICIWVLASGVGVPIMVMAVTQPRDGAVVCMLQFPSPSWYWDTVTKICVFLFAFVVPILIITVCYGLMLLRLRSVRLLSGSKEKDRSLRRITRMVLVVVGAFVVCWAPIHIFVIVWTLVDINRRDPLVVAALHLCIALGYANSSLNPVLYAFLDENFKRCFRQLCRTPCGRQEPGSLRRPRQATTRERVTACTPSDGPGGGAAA
Chain of Mu-type opioid receptor (P33535 whole entry): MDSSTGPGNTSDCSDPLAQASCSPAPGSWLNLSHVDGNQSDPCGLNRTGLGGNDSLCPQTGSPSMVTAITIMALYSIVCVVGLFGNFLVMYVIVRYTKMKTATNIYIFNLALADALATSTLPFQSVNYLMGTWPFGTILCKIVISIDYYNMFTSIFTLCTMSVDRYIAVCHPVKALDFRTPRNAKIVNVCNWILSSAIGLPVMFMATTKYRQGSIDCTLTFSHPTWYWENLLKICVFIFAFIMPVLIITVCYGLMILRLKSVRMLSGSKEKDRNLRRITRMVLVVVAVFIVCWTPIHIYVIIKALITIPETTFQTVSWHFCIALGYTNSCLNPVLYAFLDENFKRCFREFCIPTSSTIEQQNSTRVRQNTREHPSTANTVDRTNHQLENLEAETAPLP

For the molecule `CC[C@H](C)[C@H](NC(=O)[C@H](CCCN=C(N)N)NC(=O)[C@H](CCCN=C(N)N)NC(=O)[C@H](CN)NC(=O)[C@H](Cc1ccccc1)NC(=O)[C@@H](Cc1c[nH]c2ccccc12)NC(=O)[C@@H](CC(=O)O)NC(=O)[C@@H](N)Cc1ccc(O)cc1)C(=O)N[C@@H](CCCN=C(N)N)C(=O)N1CCC[C@H]1C(=O)N[C@@H](CCCCN)C(N)=O`, the Ki is 1.26 nM in experiment [1], 813 nM in experiment [2] and 4.57 nM in experiment [3].
As to `CC[C@H](C)[C@H](NC(=O)[C@H](CCCN=C(N)N)NC(=O)[C@H](CCCN=C(N)N)NC(=O)[C@H](CN)NC(=O)[C@H](Cc1ccccc1)NC(=O)CNC(=O)[C@@H](CC(=O)O)NC(=O)[C@@H](N)Cc1ccc(O)cc1)C(=O)N[C@@H](CCCN=C(N)N)C(=O)N1CCC[C@H]1C(=O)N[C@@H](CCCCN)C(N)=O`, the Ki in experiment [1] is 1.59 nM; in experiment [2] it was 11.6 nM; in experiment [3], 0.22 nM.
The matching figures for `CC[C@H](C)[C@H](NC(=O)[C@H](CCCN=C(N)N)NC(=O)[C@H](CCCN=C(N)N)NC(=O)[C@H](CC(C)C)NC(=O)[C@H](Cc1ccccc1)NC(=O)[C@H](Cc1c[nH]c2ccccc12)NC(=O)CNC(=O)[C@@H](N)Cc1ccc(O)cc1)C(=O)N[C@@H](CCCN=C(N)N)C(=O)N1CCC[C@H]1C(=O)N[C@@H](CCCCN)C(N)=O`: 1.56 nM, 168 nM and 42.7 nM.
In the same order, the values of `CC[C@H](C)[C@H](NC(=O)[C@H](CCCN=C(N)N)NC(=O)[C@H](CCCN=C(N)N)NC(=O)[C@@H]1CNC(=O)C[C@@H](NC(=O)[C@@H](N)Cc2ccc(O)cc2)C(=O)NCC(=O)N[C@@H](Cc2ccccc2)C(=O)N1)C(=O)N[C@@H](CCCN=C(N)N)C(=O)N1CCC[C@H]1C(=O)N[C@@H](CCCCN)C(=O)N[C@@H](CC(C)C)C(=O)N[C@@H](CCCCN)C(N)=O` (HELM PEPTIDE1{Y.[dD].G.F.[O=C([C@H](CN[*:3])N[*:1])[*:2]].R.R.I.R.P.K.L.K.[am]}$PEPTIDE1,PEPTIDE1,2:R3-5:R3$$$V2.0) are 0.16 nM, 3.31 nM and 1.17 nM.
Regarding `CC[C@H](C)[C@H](NC(=O)[C@H](CCCN=C(N)N)NC(=O)[C@H](CCCN=C(N)N)NC(=O)[C@H](CN)NC(=O)[C@H](Cc1ccccc1)NC(=O)[C@H](Cc1c[nH]c2ccccc12)NC(=O)[C@@H](CC(=O)O)NC(=O)[C@@H](N)Cc1ccc(O)cc1)C(=O)N[C@@H](CCCN=C(N)N)C(=O)N1CCC[C@H]1C(=O)N[C@@H](CCCCN)C(N)=O`, the Ki in experiment [1] was determined as 1.34 nM; in experiment [2], 927 nM; in experiment [3], 3.41 nM.
In the same order, the values of `CC[C@H](C)[C@H](NC(=O)[C@H](CCCN=C(N)N)NC(=O)[C@H](CCCN=C(N)N)NC(=O)[C@H](CN)NC(=O)[C@H](Cc1ccccc1)NC(=O)[C@@H](C)NC(=O)[C@@H](CC(=O)O)NC(=O)[C@@H](N)Cc1ccc(O)cc1)C(=O)N[C@@H](CCCN=C(N)N)C(=O)N1CCC[C@H]1C(=O)N[C@@H](CCCCN)C(N)=O` are 6.12 nM, 959 nM and 4.21 nM.
In the same order, the values of `CC[C@H](C)[C@H](NC(=O)[C@H](CCCNC(=N)N)NC(=O)[C@H](CCCNC(=N)N)NC(=O)[C@H](CC(C)C)NC(=O)[C@H](Cc1ccccc1)NC(=O)[C@@H](Cc1c[nH]c2ccccc12)NC(=O)CNC(=O)[C@@H](N)Cc1ccc(O)cc1)C(=O)N[C@@H](CCCNC(=N)N)C(=O)N1CCC[C@H]1C(=O)N[C@@H](CCCCN)C(N)=O` are 5.41 nM, 1080 nM and 45.9 nM.
Turning to `CC[C@H](C)[C@H](NC(=O)[C@H](CCCNC(=N)N)NC(=O)[C@H](CCCNC(=N)N)NC(=O)[C@H](CC(C)C)NC(=O)[C@H](Cc1ccccc1)NC(=O)[C@@H](C)NC(=O)CNC(=O)[C@@H](N)Cc1ccc(O)cc1)C(=O)N[C@@H](CCCNC(=N)N)C(=O)N1CCC[C@H]1C(=O)N[C@@H](CCCCN)C(N)=O`, the Ki in experiment [1] amounted to 0.34 nM; in experiment [3] it was 19.8 nM.
Turning to `CC[C@H](C)[C@H](NC(=O)[C@H](CCCNC(=N)N)NC(=O)[C@H](CCCNC(=N)N)NC(=O)[C@@H]1CNC(=O)C[C@@H](NC(=O)[C@@H](N)Cc2ccc(O)cc2)C(=O)N2CCC[C@H]2C(=O)N[C@@H](Cc2ccccc2)C(=O)N1)C(=O)N[C@@H](CCCNC(=N)N)C(=O)N1CCC[C@H]1C(=O)N[C@@H](CCCCN)C(N)=O`, the EC50 in experiment [4] turned out to be 153 nM. For the same molecule, the values for the Ki in experiment [1], in experiment [2] and in experiment [3] were 9.03 nM, > 10000 nM and 125 nM, respectively.
The molecule `CC[C@H](C)[C@H](NC(=O)[C@H](CCCN=C(N)N)NC(=O)[C@H](CCCN=C(N)N)NC(=O)[C@@H]1CNC(=O)C[C@@H](NC(=O)[C@@H](N)Cc2ccc(O)cc2)C(=O)N[C@H](Cc2c[nH]c3ccccc23)C(=O)N[C@@H](Cc2ccccc2)C(=O)N1)C(=O)N[C@@H](CCCN=C(N)N)C(=O)N1CCC[C@H]1C(=O)N[C@@H](CCCCN)C(N)=O` had an EC50 in experiment [4] of 12 nM. Further, the Ki in experiment [1] is 2.25 nM; in experiment [2], 949 nM; in experiment [3] it was 7.27 nM.
Turning to `CC[C@H](C)[C@H](NC(=O)[C@H](CCCN=C(N)N)NC(=O)[C@H](CCCN=C(N)N)NC(=O)[C@H](CC(C)C)NC(=O)[C@H](Cc1ccccc1)NC(=O)CNC(=O)CNC(=O)[C@@H](N)Cc1ccc(O)cc1)C(=O)N[C@@H](CCCN=C(N)N)C(=O)N1CCC[C@H]1C(=O)N[C@@H](CCCCN)C(=O)N[C@@H](CC(C)C)C(=O)N[C@@H](CCCCN)C(N)=O`, the Ki turned out to be 0.39 nM in experiment [1], 6.07 nM in experiment [2] and 1.88 nM in experiment [3].
As to `CC[C@H](C)[C@H](NC(=O)[C@H](CCCN=C(N)N)NC(=O)[C@H](CCCN=C(N)N)NC(=O)[C@H](CN)NC(=O)[C@H](Cc1ccccc1)NC(=O)[C@H](C)NC(=O)[C@@H](CC(=O)O)NC(=O)[C@@H](N)Cc1ccc(O)cc1)C(=O)N[C@@H](CCCN=C(N)N)C(=O)N1CCC[C@H]1C(=O)N[C@@H](CCCCN)C(N)=O`, the Ki in experiment [1] was determined as 0.86 nM; in experiment [2], 55.1 nM; in experiment [3], 2.02 nM.
With `CC[C@H](C)[C@H](NC(=O)[C@H](CCCNC(=N)N)NC(=O)[C@H](CCCNC(=N)N)NC(=O)[C@@H]1CNC(=O)C[C@@H](NC(=O)[C@@H](N)Cc2ccc(O)cc2)C(=O)N[C@H](C)C(=O)N[C@@H](Cc2ccccc2)C(=O)N1)C(=O)N[C@@H](CCCNC(=N)N)C(=O)N1CCC[C@H]1C(=O)N[C@@H](CCCCN)C(N)=O`, in experiment [4], a half-maximal effect (EC50) was put at 0.54 nM. Moreover, the results for the Ki in experiment [1], in experiment [2] and in experiment [3] were 0.21 nM, 139 nM and 3.89 nM, respectively.
Regarding `CC[C@H](C)[C@H](NC(=O)[C@H](CCCN=C(N)N)NC(=O)[C@H](CCCN=C(N)N)NC(=O)[C@H](CN)NC(=O)[C@H](Cc1ccccc1)NC(=O)CNC(=O)[C@@H](CC(=O)O)NC(=O)[C@@H](N)Cc1ccc(O)cc1)C(=O)N[C@@H](CCCN=C(N)N)C(=O)N1CCC[C@H]1C(=O)N[C@@H](CCCCN)C(=O)N[C@@H](CC(C)C)C(=O)N[C@@H](CCCCN)C(N)=O`, the inhibition constant Ki in experiment [1] was determined as 0.2 nM; in experiment [2], 3.9 nM; in experiment [3], 0.26 nM.
`CC[C@H](C)[C@H](NC(=O)[C@H](CCCN=C(N)N)NC(=O)[C@H](CCCN=C(N)N)NC(=O)[C@@H]1CNC(=O)C[C@@H](NC(=O)[C@@H](N)Cc2ccc(O)cc2)C(=O)N[C@@H](C)C(=O)N[C@@H](Cc2ccccc2)C(=O)N1)C(=O)N[C@@H](CCCN=C(N)N)C(=O)N1CCC[C@H]1C(=O)N[C@@H](CCCCN)C(N)=O` gave an EC50 in experiment [4] of 0.65 nM. Moreover, the values for the Ki in experiment [1], in experiment [2] and in experiment [3] were 1.1 nM, 30.8 nM and 2.52 nM, respectively.
`CC[C@H](C)[C@H](NC(=O)[C@H](CCCN=C(N)N)NC(=O)[C@H](CCCN=C(N)N)NC(=O)[C@@H]1CNC(=O)C[C@@H](NC(=O)[C@@H](N)Cc2ccc(O)cc2)C(=O)NCC(=O)N[C@@H](Cc2ccccc2)C(=O)N1)C(=O)N[C@@H](CCCN=C(N)N)C(=O)N1CCC[C@H]1C(=O)N[C@@H](CCCCN)C(N)=O` returned an EC50 in experiment [4] of 0.39 nM. Besides, the Ki is 0.46 nM in experiment [1], 5.1 nM in experiment [2] and 0.52 nM in experiment [3].
On to `CC[C@H](C)[C@H](NC(=O)[C@H](CCCNC(=N)N)NC(=O)[C@H](CCCNC(=N)N)NC(=O)[C@H](CC(C)C)NC(=O)[C@H](Cc1ccccc1)NC(=O)[C@H](C)NC(=O)CNC(=O)[C@@H](N)Cc1ccc(O)cc1)C(=O)N[C@@H](CCCNC(=N)N)C(=O)N1CCC[C@H]1C(=O)N[C@@H](CCCCN)C(N)=O`, for which the results for the Ki in experiment [1] and in experiment [3] were 0.26 nM and 16.4 nM, respectively.
With `CC[C@H](C)[C@H](NC(=O)[C@H](CCCNC(=N)N)NC(=O)[C@H](CCCNC(=N)N)NC(=O)[C@@H]1CNC(=O)C[C@@H](NC(=O)[C@@H](N)Cc2ccc(O)cc2)C(=O)N[C@@H](Cc2c[nH]c3ccccc23)C(=O)N[C@@H](Cc2ccccc2)C(=O)N1)C(=O)N[C@@H](CCCNC(=N)N)C(=O)N1CCC[C@H]1C(=O)N[C@@H](CCCCN)C(N)=O`, the EC50 in experiment [4] came out at 4.19 nM. For the same molecule, the Ki in experiment [1] was 1.33 nM; in experiment [2], 7070 nM; in experiment [3], 2.09 nM.
`CC[C@H](C)[C@H](NC(=O)[C@H](CCCN=C(N)N)NC(=O)[C@H](CCCN=C(N)N)NC(=O)[C@H](CC(C)C)NC(=O)[C@H](Cc1ccccc1)NC(=O)CNC(=O)CNC(=O)[C@@H](N)Cc1ccc(O)cc1)C(=O)N[C@@H](CCCN=C(N)N)C(=O)N1CCC[C@H]1C(=O)N[C@@H](CCCCN)C(N)=O`: in experiment [1], the Ki was 0.14 nM.
